Measurements as given in ChEMBL document CHEMBL1250476, “Synthesis and antifungal evaluation of novel triazole derivatives as inhibitors of cytochrome P450 14alpha-demethylase” (2010).
Values after ≈ are worked out from the molar mass of the structure shown.

Columns and labels:
Assay type in all cases: functional
Candida albicans [1] = experiment: Antifungal activity against Candida albicans SC5314 after 24 hrs by micro-broth dilution method; details: SC5314, 24 h
Summary of the method: (§1)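 Broth microdilution per NCCLS on Candida albicans. Compounds were dissolved in DMSO, serially diluted in growth medium, inoculated and incubated at 35 °C. Growth was read at 24 h, and MIC80 was taken as the first well with about 80% growth reduction relative to the drug-free control. Values are the mean of three replicates.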

Aspergillus fumigatus = experiment: Antifungal activity against Aspergillus fumigatus by micro-broth dilution method
Summary of the method: (§2)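 MIC80 by broth microdilution in 96-well format following NCCLS. Compounds were dissolved in DMSO, serially diluted in growth medium, inoculated and incubated at 35 °C. The endpoint was the first well with about 80% growth reduction versus the drug-free well. Values are means of three replicate tests.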

Candida tropicalis = experiment: Antifungal activity against Candida tropicalis by micro-broth dilution method; summary of the method: as §2
Kluyveromyces marxianus = experiment: Antifungal activity against Candida kefyr by micro-broth dilution method; summary of the method: as §2
Trichophyton rubrum = experiment: Antifungal activity against Trichophyton rubrum by micro-broth dilution method; summary of the method: as §2
Candida albicans [2] = experiment: Antifungal activity against Candida albicans Y0109 after 24 hrs by micro-broth dilution method; details: Y0109, 24 h; summary of the method: as §1
Candida parapsilosis = experiment: Antifungal activity against Candida parapsilosis by micro-broth dilution method; details: Lodderomyces parapsilosis; summary of the method: as §2
Cryptococcus neoformans = experiment: Antifungal activity against Cryptococcus neoformans after 72 hrs by micro-broth dilution method
Summary of the method: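 Cryptococcus neoformans tested by NCCLS micro-broth dilution. Compounds were dissolved in DMSO, serially diluted in medium, inoculated and incubated at 35 °C. MIC80 was read at 72 h as the first well showing approximately 80% growth reduction compared with the drug-free well. Values are the mean of three replicate tests.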

| SMILES | MIC (Candida albicans [1]) | MIC (Aspergillus fumigatus) | MIC (Candida tropicalis) | MIC (Kluyveromyces marxianus) | MIC (Trichophyton rubrum) | MIC (Candida albicans [2]) | MIC (Candida parapsilosis) | MIC (Cryptococcus neoformans) |
| --- | --- | --- | --- | --- | --- | --- | --- | --- |
| OC(CN(Cc1cn(Cc2ccccc2Br)nn1)C1CC1)(Cn1cncn1)c1ccc(F)cc1F (configuration not stated) | 0.25 µg/mL (≈ 0.459 µM) | > 64 µg/mL | 2 µg/mL (≈ 3.67 µM) | 0.0625 µg/mL (≈ 0.115 µM) | 2 µg/mL (≈ 3.67 µM) | 16 µg/mL (≈ 29.4 µM) | 2 µg/mL (≈ 3.67 µM) | 64 µg/mL (≈ 118 µM) |
| O=[N+]([O-])c1cccc(Cn2cc(CN(CC(O)(Cn3cncn3)c3ccc(F)cc3F)C3CC3)nn2)c1 (configuration not stated) | 4 µg/mL (≈ 7.84 µM) | > 64 µg/mL | 4 µg/mL (≈ 7.84 µM) | 0.0156 µg/mL (≈ 0.0306 µM) | 0.25 µg/mL (≈ 0.49 µM) | 0.0625 µg/mL (≈ 0.122 µM) | 8 µg/mL (≈ 15.7 µM) | 64 µg/mL (≈ 125 µM) |
| CC(C)N(Cc1cn(Cc2ccc(Cl)cc2Cl)nn1)CC(O)(Cn1cncn1)c1ccc(F)cc1F (configuration not stated) | 4 µg/mL (≈ 7.46 µM) | > 64 µg/mL | 0.25 µg/mL (≈ 0.466 µM) | 0.25 µg/mL (≈ 0.466 µM) | 0.25 µg/mL (≈ 0.466 µM) | 0.0156 µg/mL (≈ 0.0291 µM) | 0.5 µg/mL (≈ 0.932 µM) | 8 µg/mL (≈ 14.9 µM) |
| CC(C)N(Cc1cn(Cc2ccc(C#N)cc2)nn1)CC(O)(Cn1cncn1)c1ccc(F)cc1F (configuration not stated) | 1 µg/mL (≈ 2.03 µM) | > 64 µg/mL | < 0.125 µg/mL | 0.25 µg/mL (≈ 0.508 µM) | < 0.125 µg/mL | 0.0156 µg/mL (≈ 0.0317 µM) | 0.5 µg/mL (≈ 1.02 µM) | 16 µg/mL (≈ 32.5 µM) |
| OC(CN(Cc1cn(Cc2ccc(Cl)cc2)nn1)C1CC1)(Cn1cncn1)c1ccc(F)cc1F (configuration not stated) | 0.25 µg/mL (≈ 0.5 µM) | > 64 µg/mL | 0.5 µg/mL (≈ 1 µM) | 0.0156 µg/mL (≈ 0.0312 µM) | 2 µg/mL (≈ 4 µM) | 0.25 µg/mL (≈ 0.5 µM) | 2 µg/mL (≈ 4 µM) | 16 µg/mL (≈ 32 µM) |
| OC(Cn1cncn1)(Cn1cncn1)c1ccc(F)cc1F [FLUCONAZOLE] | 0.5 µg/mL (≈ 1.63 µM) | > 64 µg/mL | < 0.125 µg/mL | 1 µg/mL (≈ 3.27 µM) | < 0.125 µg/mL | 0.5 µg/mL (≈ 1.63 µM) | 2 µg/mL (≈ 6.53 µM) | 8 µg/mL (≈ 26.1 µM) |
| CC(C)N(Cc1cn(Cc2ccccc2Br)nn1)CC(O)(Cn1cncn1)c1ccc(F)cc1F (configuration not stated) | < 0.125 µg/mL | 16 µg/mL (≈ 29.3 µM) | < 0.125 µg/mL | 0.0156 µg/mL (≈ 0.0285 µM) | < 0.125 µg/mL | 0.0156 µg/mL (≈ 0.0285 µM) | < 0.125 µg/mL | 1 µg/mL (≈ 1.83 µM) |
| N#Cc1cccc(Cn2cc(CN(CC(O)(Cn3cncn3)c3ccc(F)cc3F)C3CC3)nn2)c1 (configuration not stated) | 4 µg/mL (≈ 8.15 µM) | > 64 µg/mL | 1 µg/mL (≈ 2.04 µM) | 1 µg/mL (≈ 2.04 µM) | 4 µg/mL (≈ 8.15 µM) | 4 µg/mL (≈ 8.15 µM) | 4 µg/mL (≈ 8.15 µM) | 64 µg/mL (≈ 130 µM) |
| CC(C)N(Cc1cn(Cc2ccc(Br)cc2)nn1)CC(O)(Cn1cncn1)c1ccc(F)cc1F (configuration not stated) | < 0.125 µg/mL | > 64 µg/mL | 1 µg/mL (≈ 1.83 µM) | 0.25 µg/mL (≈ 0.458 µM) | 1 µg/mL (≈ 1.83 µM) | 0.0625 µg/mL (≈ 0.114 µM) | 4 µg/mL (≈ 7.32 µM) | 8 µg/mL (≈ 14.6 µM) |
| CCCCCn1cc(CN(CC(O)(Cn2cncn2)c2ccc(F)cc2F)C2CC2)nn1 (configuration not stated) | < 0.125 µg/mL | > 64 µg/mL | 0.25 µg/mL (≈ 0.561 µM) | 0.25 µg/mL (≈ 0.561 µM) | < 0.125 µg/mL | 0.0625 µg/mL (≈ 0.14 µM) | 0.5 µg/mL (≈ 1.12 µM) | 32 µg/mL (≈ 71.8 µM) |
| CC(C)N(Cc1cn(Cc2ccc(F)cc2)nn1)CC(O)(Cn1cncn1)c1ccc(F)cc1F (configuration not stated) | 0.25 µg/mL (≈ 0.515 µM) | > 64 µg/mL | 1 µg/mL (≈ 2.06 µM) | 0.25 µg/mL (≈ 0.515 µM) | 2 µg/mL (≈ 4.12 µM) | 0.25 µg/mL (≈ 0.515 µM) | 4 µg/mL (≈ 8.24 µM) | 8 µg/mL (≈ 16.5 µM) |
| CC(=O)N1CCN(c2ccc(OCC3COC(Cn4ccnc4)(c4ccc(Cl)cc4Cl)O3)cc2)CC1 (configuration not stated) [KETOCONAZOLE] | < 0.125 µg/mL | 0.125 µg/mL (≈ 0.235 µM) | < 0.125 µg/mL | 0.0625 µg/mL (≈ 0.118 µM) | < 0.125 µg/mL | < 0.125 µg/mL | < 0.125 µg/mL | 0.5 µg/mL (≈ 0.941 µM) |
| Cc1cccc(Cn2cc(CN(CC(O)(Cn3cncn3)c3ccc(F)cc3F)C3CC3)nn2)c1 (configuration not stated) | 0.5 µg/mL (≈ 1.04 µM) | 64 µg/mL (≈ 133 µM) | < 0.125 µg/mL | 0.0156 µg/mL (≈ 0.0325 µM) | < 0.125 µg/mL | 0.0156 µg/mL (≈ 0.0325 µM) | < 0.125 µg/mL | 2 µg/mL (≈ 4.17 µM) |
| C[C@@H](c1ncncc1F)[C@](O)(Cn1cncn1)c1ccc(F)cc1F [VORICONAZOLE] | 32 µg/mL (≈ 91.6 µM) | < 0.125 µg/mL | < 0.125 µg/mL | 0.0039 µg/mL (≈ 0.0112 µM) | 0.25 µg/mL (≈ 0.716 µM) | < 0.125 µg/mL | < 0.125 µg/mL | < 0.125 µg/mL |
| O=[N+]([O-])c1ccccc1Cn1cc(CN(CC(O)(Cn2cncn2)c2ccc(F)cc2F)C2CC2)nn1 (configuration not stated) | 16 µg/mL (≈ 31.3 µM) | > 64 µg/mL | 4 µg/mL (≈ 7.84 µM) | 0.0625 µg/mL (≈ 0.122 µM) | 4 µg/mL (≈ 7.84 µM) | 0.0625 µg/mL (≈ 0.122 µM) | 4 µg/mL (≈ 7.84 µM) | 64 µg/mL (≈ 125 µM) |
| OC(CN(Cc1cn(Cc2cccc(F)c2)nn1)C1CC1)(Cn1cncn1)c1ccc(F)cc1F (configuration not stated) | < 0.125 µg/mL | 64 µg/mL (≈ 132 µM) | < 0.125 µg/mL | 0.0156 µg/mL (≈ 0.0323 µM) | < 0.125 µg/mL | 0.0625 µg/mL (≈ 0.129 µM) | < 0.125 µg/mL | > 64 µg/mL |
| CC(C)N(Cc1cn(Cc2cccc(Br)c2)nn1)CC(O)(Cn1cncn1)c1ccc(F)cc1F (configuration not stated) | 0.25 µg/mL (≈ 0.458 µM) | > 64 µg/mL | 0.25 µg/mL (≈ 0.458 µM) | 0.0039 µg/mL (≈ 0.00714 µM) | 0.0625 µg/mL (≈ 0.114 µM) | 1 µg/mL (≈ 1.83 µM) | 0.0156 µg/mL (≈ 0.0285 µM) | 1 µg/mL (≈ 1.83 µM) |
| Cc1ccccc1Cn1cc(CN(CC(O)(Cn2cncn2)c2ccc(F)cc2F)C2CC2)nn1 (configuration not stated) | 0.0625 µg/mL (≈ 0.13 µM) | > 64 µg/mL | 4 µg/mL (≈ 8.34 µM) | 0.25 µg/mL (≈ 0.521 µM) | 1 µg/mL (≈ 2.09 µM) | 0.0156 µg/mL (≈ 0.0325 µM) | 4 µg/mL (≈ 8.34 µM) | 0.0625 µg/mL (≈ 0.13 µM) |
| CC(C)N(Cc1cn(Cc2ccccc2Cl)nn1)CC(O)(Cn1cncn1)c1ccc(F)cc1F (configuration not stated) | < 0.125 µg/mL | > 64 µg/mL | 1 µg/mL (≈ 1.99 µM) | 0.25 µg/mL (≈ 0.498 µM) | < 0.125 µg/mL | 0.0039 µg/mL (≈ 0.00777 µM) | 2 µg/mL (≈ 3.98 µM) | 16 µg/mL (≈ 31.9 µM) |
